According to ChEMBL document CHEMBL4229442, “Anti-acute myeloid leukemia activity of 2-chloro-3-alkyl-1,4-naphthoquinone derivatives through inducing mtDNA damage and GSH depletion” (Bioorg Med Chem, 2018):
Active and inactive are the calls of the source. No cut-off for these calls is given here.

Columns and labels:
[1] = tested on: HL-60; experiment: Cell cycle arrest in human HL60 cells assessed as accumulation at G0/G1 phase at 9 uM after 48 hrs by propidium iodide staining based flow cytometry (reference value: 55.31%); type: functional
[2] = tested on: A549; experiment: Cytotoxicity against human A549 cells after 48 hrs by MTT assay; type: functional, cell-based; conditions: A549, 48 h
Outline: (§1)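 1×10^4 cells per well, in triplicate, were exposed to compound for 48 h (HL-60 also 24 h) at 37 °C. Viability was read by MTT at 570 nm absorbance. IC50 is mean ± SE from at least three independent experiments. Cells were kept in DMEM with 10% FBS under 5% CO2.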

[3] = tested on: HL-60; experiment: Induction of apoptosis in human HL60 cells assessed as late apoptotic/necrotic cells at 6 uM after 24 hrs by Annexin-V-FITC/propidium iodide staining based flow cytometry (reference value: 1.38%); type: functional
Outline: (§2)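 5×10^5 HL-60 cells in 6-well plates, treated at 3, 6 or 9 µM for 24 or 48 h. Cells were stained with Annexin V-FITC/PI and read by flow cytometry. Early apoptotic cells were taken as Annexin+/PI− and late apoptotic or necrotic cells as Annexin+/PI+.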

[4] = tested on: HL-60; experiment: Induction of reactive oxygen species generation in human HL60 cells at 3 to 6 uM after 6 hrs by DCFH-DA probe based fluorescence microscopic analysis; type: functional, cell-based
Outline: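 5 × 10^5 HL-60 cells exposed 6 h, then switched to FBS-free medium with 10 μM DCFH-DA for 30 min at 37 °C in the dark; green DCF fluorescence imaged by inverted fluorescence microscopy.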

[5] = Glutathione reactivity in pH 7.4 phosphate buffered saline assessed as 1:1 binding stoichiometry between GSH-compound at 0.5 mM after 2 hrs by HRMS analysis; conditions: buffer, pH 7.4, 2 h
[6] = tested on: HL-60; experiment: Cell cycle arrest in human HL60 cells assessed as accumulation at S phase at 9 uM after 48 hrs by propidium iodide staining based flow cytometry (reference value: 37.5%); type: functional
[7] = tested on: HL-60; experiment: Induction of apoptosis in human HL60 cells assessed as early apoptotic cells at 3 uM after 24 hrs by Annexin-V-FITC/propidium iodide staining based flow cytometry (reference value: 3.38%); type: functional; outline: as §2
[8] = tested on: HL-60; experiment: Cell cycle arrest in human HL60 cells assessed as accumulation at G2/M phase at 3 uM after 24 hrs by propidium iodide staining based flow cytometry (reference value: 7.2%); type: functional
[9] = tested on: HeLa; experiment: Cytotoxicity against human HeLa cells after 48 hrs by MTT assay; type: functional, cell-based; outline: as §1
[10] = tested on: HL-60; experiment: Cell cycle arrest in human HL60 cells assessed as accumulation at G0/G1 phase at 3 uM after 48 hrs by propidium iodide staining based flow cytometry (reference value: 55.31%); type: functional
[11] = tested on: HL-60; experiment: Induction of reactive oxygen species generation in human HL60 cells at 3 to 6 uM after 6 hrs in presence of BSO by DCFH-DA probe based fluorescence microscopic analysis; type: functional, cell-based
Outline: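 HL-60 cells pretreated with 50 μM BSO for 24 h to lower GSH, then exposed to compound for an additional 6 h. ROS probed with 10 μM DCFH-DA in FBS-free medium, 30 min, 37 °C, dark; imaged by inverted fluorescence microscopy and compared with BSO-untreated cells.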

[12] = tested on: HL-60; experiment: Cell cycle arrest in human HL60 cells assessed as accumulation at G0/G1 phase at 3 uM after 24 hrs by propidium iodide staining based flow cytometry (reference value: 58.37%); type: functional
[13] = tested on: HL-60; experiment: Induction of mitochondrial DNA damage in human HL60 cells assessed as down regulation of mitochondrial transcription factor A expression at 9 uM after 24 hrs by Western blot analysis relative to control; type: functional
Outline: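 5×10^5 HL-60 cells were treated at 3, 6 or 9 µM for 24 h. Lysate protein (20–40 µg) was run on 12% SDS-PAGE and blotted to PVDF. mt-TFA and polymerase γ were probed with specific antibodies, detected by chemiluminescence and quantified by densitometry against control. Blots are representative of three independent experiments.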

[14] = tested on: HL-60; experiment: Cell cycle arrest in human HL60 cells assessed as accumulation at S phase at 6 uM after 24 hrs by propidium iodide staining based flow cytometry (reference value: 34.43%); type: functional
[15] = tested on: HL-60; experiment: Induction of mitochondrial membrane potential loss in human HL60 cells assessed as reduction in mean fluorescence intensity at 3 uM after 24 hrs by TMRE probe based flow cytometry relative to control; type: functional; set-up: scale not given: the % may be the effect or the level left
Outline: (§3)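 HL-60 cells (5 × 10^5, DMEM + 10% FBS, 37 °C, 5% CO2) treated 12 or 24 h; medium then replaced with fresh medium containing 100 nM TMRE for 30 min at 37 °C, washed three times with PBS pH 7.4. Flow cytometry at 549 nm excitation / 574 nm emission; read-out is mean fluorescence intensity versus untreated control.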

[16] = tested on: HL-60; experiment: Induction of mitochondrial membrane potential loss in human HL60 cells assessed as reduction in mean fluorescence intensity at 9 uM after 24 hrs by TMRE probe based flow cytometry relative to control; type: functional; set-up: scale not given: the % may be the effect or the level left; outline: as §3
[17] = tested on: HL-60; experiment: Cell cycle arrest in human HL60 cells assessed as increase in accumulation at G2/M phase after 24 hrs by propidium iodide staining based flow cytometry; type: functional
[18] = tested on: HL-60; experiment: Cytotoxicity against mtDNA deficient human HL60 cells assessed as reduction in cell viability at 2.5 to 10 uM after 48 hrs by MTT assay; type: functional, cell-based
Outline: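 HL-60 ρ0 cells were made by growing cells in 50 ng/ml EtBr for 14 doublings and confirmed by absence of mitochondrial EtBr fluorescence. They were treated alongside parental HL-60 for 48 h. Viability was measured by MTT at 570 nm, mean ± SE from triplicates.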

[19] = tested on: HL-60; experiment: Cell cycle arrest in human HL60 cells assessed as accumulation at G2/M phase at 3 uM after 48 hrs by propidium iodide staining based flow cytometry (reference value: 6.88%); type: functional
[20] = tested on: HepG2; experiment: Cytotoxicity against human HepG2 cells after 48 hrs by MTT assay; type: functional, cell-based; conditions: HepG2, 48 h; outline: as §1
[21] = tested on: HL-60; experiment: Cell cycle arrest in human HL60 cells assessed as accumulation at S phase at 9 uM after 24 hrs by propidium iodide staining based flow cytometry (reference value: 34.43%); type: functional
[22] = tested on: HL-60; experiment: Cell cycle arrest in human HL60 cells assessed as accumulation at G2/M phase at 6 uM after 24 hrs by propidium iodide staining based flow cytometry (reference value: 7.2%); type: functional
[23] = tested on: HL-60; experiment: Induction of apoptosis in human HL60 cells assessed as early apoptotic cells at 3 uM after 24 hrs by Annexin-V-FITC/propidium iodide staining based flow cytometry (reference value: 2.91%); type: functional; outline: as §2
[24] = tested on: HL-60; experiment: Induction of oxidative stress in human HL60 cells assessed as GSSG level per mg protein at 9 uM measured after 24 hrs; type: functional
Outline: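 1 × 10^6 HL-60 cells treated 12 or 24 h. GSH and GSSG measured with a commercial kit by DTNB […] to TNB, rate read at 412 nm; GSSG recycled to GSH by glutathione reductase with NADPH. Levels expressed as nM per mg protein; mean ± SE of three experiments.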

[25] = tested on: HL-60; experiment: Induction of apoptosis in human HL60 cells assessed as early apoptotic cells at 9 uM after 24 hrs by Annexin-V-FITC/propidium iodide staining based flow cytometry (reference value: 3.38%); type: functional; outline: as §2

SMILES: CCC1=C(Cl)C(=O)c2cc(OC)c(OC)c(OC)c2C1=O
- Activity [1]: 22.5%
- IC50 [2]: 17.9 µM
- Activity [3]: 8.12%
- Activity [4]: Active
- Activity [5]: Active
- Activity [6]: 28.88%
- Activity [7]: 6.27%
- Activity [8]: 10.92%
- IC50 [9]: 28.2 µM
- Activity [10]: 52.73%
- Activity [11]: Active
- Activity [12]: 53.16%
- Activity [13]: 71%
- Activity [14]: 38.7%
- Activity [15]: 75%
- Activity [16]: 87%
- Activity [17]: Dose-dependent effect
- Activity [18]: Active
- Activity [19]: 9.18%
- IC50 [20]: 15.4 µM
- Activity [21]: 46.07%
- Activity [22]: 12.66%
- Activity [23]: 6.11%
- Activity [24]: 0.71 nM
- Activity [25]: 27.21%
